From ChEMBL document CHEMBL1147663, “Structure-activity relationships of bifunctional peptides based on overlapping pharmacophores at opioid and cholecystokinin receptors” (J Med Chem, 2006)
The source made the active and inactive calls. The calls are words filed in the database; no cut-off is given here.

Assays:
[1] = target: Delta-type opioid receptor (Mus musculus, UniProt P32300); assay: Agonist activity at delta opioid receptor assessed as inhibition of electrically stimulated ICR mouse vas deferens contraction; assay type: functional, tissue-based
Sequence of Delta-type opioid receptor (Mus musculus, UniProt P32300) (P32300 whole entry): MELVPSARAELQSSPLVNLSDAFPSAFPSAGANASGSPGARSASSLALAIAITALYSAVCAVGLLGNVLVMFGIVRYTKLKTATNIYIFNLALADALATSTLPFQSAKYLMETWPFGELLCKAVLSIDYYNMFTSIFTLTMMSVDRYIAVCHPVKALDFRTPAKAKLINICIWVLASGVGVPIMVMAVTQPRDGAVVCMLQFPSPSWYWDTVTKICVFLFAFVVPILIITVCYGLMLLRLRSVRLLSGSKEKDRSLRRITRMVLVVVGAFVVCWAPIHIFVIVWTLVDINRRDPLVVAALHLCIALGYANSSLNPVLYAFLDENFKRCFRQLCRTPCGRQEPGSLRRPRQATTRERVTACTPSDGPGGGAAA
How it was run: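 Vas deferens from male ICR mice, in 20 mL baths at 0.5 g tension, Mg-free oxygenated Krebs, 37 °C; electrical stimulation 0.1 Hz, 2.0 ms pulses, supramaximal voltage. Cumulative addition to maximal inhibition; integrity checked with 10 nM DPDPE. IC50 by Hill-equation nonlinear least-squares fit, at least four tissues.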

Mu-type opioid receptor [2] = target: T1, Mu-type opioid receptor (Rattus norvegicus, UniProt P33535); assay: Displacement of [3H]DAMGO from rat mu opioid receptor expressed in HN9.10 cells; assay type: cell-based
T1 sequence (P33535 whole entry): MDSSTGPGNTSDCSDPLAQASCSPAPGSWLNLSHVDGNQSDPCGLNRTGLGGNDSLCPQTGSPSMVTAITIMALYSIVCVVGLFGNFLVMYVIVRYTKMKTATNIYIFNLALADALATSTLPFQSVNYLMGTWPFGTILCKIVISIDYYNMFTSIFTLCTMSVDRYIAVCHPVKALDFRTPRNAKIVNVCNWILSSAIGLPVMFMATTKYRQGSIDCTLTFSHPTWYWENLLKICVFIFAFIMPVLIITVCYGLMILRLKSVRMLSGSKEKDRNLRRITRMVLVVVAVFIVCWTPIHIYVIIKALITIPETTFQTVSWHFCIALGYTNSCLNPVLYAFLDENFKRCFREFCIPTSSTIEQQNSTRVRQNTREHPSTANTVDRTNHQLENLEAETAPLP
How it was run: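 HN9.10 cell membranes (50 μg) expressing rMOR, 10 test concentrations with 1.0 nM [3H]DAMGO in 50 mM Tris pH 7.4 with peptidase inhibitors and BSA, 3 h at 25 °C, duplicates; filtration, scintillation counting. Nonspecific with 10 μM naloxone. Ki by Cheng–Prusoff.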

[3] = target: T2, Gastrin/cholecystokinin type B receptor (Homo sapiens, UniProt P32239); assay: Displacement of [125I]CCK-8(SO3) from human CCK2 receptor expressed in HEK293 cells; assay type: cell-based
T2 sequence (P32239 whole entry): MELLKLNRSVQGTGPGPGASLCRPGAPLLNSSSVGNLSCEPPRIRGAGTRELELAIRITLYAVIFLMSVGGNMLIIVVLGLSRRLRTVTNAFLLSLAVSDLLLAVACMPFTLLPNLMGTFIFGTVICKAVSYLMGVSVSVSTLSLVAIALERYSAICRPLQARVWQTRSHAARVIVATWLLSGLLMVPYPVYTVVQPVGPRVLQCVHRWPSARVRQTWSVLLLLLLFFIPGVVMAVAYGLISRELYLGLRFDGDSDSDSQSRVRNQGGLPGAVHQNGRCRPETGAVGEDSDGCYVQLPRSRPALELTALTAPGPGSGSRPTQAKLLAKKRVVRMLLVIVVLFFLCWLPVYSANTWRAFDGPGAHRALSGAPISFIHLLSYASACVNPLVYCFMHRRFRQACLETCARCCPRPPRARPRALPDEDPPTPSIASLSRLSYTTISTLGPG

[4] = target: T3, Cholecystokinin receptor type A (Homo sapiens, UniProt P32238); assay: Displacement of [125I]CCK-8(SO3) from human CCK1 receptor expressed in HEK293 cells; assay type: cell-based
T3 sequence (P32238 whole entry): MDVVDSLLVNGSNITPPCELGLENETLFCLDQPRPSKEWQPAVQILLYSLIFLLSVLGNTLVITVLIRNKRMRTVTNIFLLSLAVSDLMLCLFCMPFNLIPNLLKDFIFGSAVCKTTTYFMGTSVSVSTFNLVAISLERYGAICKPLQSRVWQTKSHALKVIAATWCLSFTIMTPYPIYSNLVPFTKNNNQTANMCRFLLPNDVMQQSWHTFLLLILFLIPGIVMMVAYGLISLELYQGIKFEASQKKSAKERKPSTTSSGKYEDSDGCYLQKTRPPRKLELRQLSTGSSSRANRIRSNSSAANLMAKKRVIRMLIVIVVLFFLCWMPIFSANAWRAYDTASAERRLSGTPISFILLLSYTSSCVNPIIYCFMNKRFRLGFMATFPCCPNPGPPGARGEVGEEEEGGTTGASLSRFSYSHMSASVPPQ

[5] = target: T2, Gastrin/cholecystokinin type B receptor; assay: Antagonist activity at CCK2 receptor expressed in HEK293 cells assessed as accumulation of [3H]inositol phosphates by PI assay; assay type: functional, cell-based
[6] = target: Mu-type opioid receptor (Rattus norvegicus) (UniProt P33535); assay: (§1) Activity against [35S]GTP-gamma-S binding to rat mu opioid receptor expressed in HN9.10 cells; assay type: functional, cell-based
Sequence of Mu-type opioid receptor (Rattus norvegicus) (P33535 whole entry): as the sequence (P33535 whole entry) above
How it was run: (§2)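 Membranes (10 μg) from HN9.10 cells stably expressing hDOR or rMOR; various drug concentrations in duplicate or triplicate, 90 min at 30 °C in HEPES pH 7.4 with GDP, MgCl2, NaCl, 0.1 nM [35S]GTPγS; filtration, scintillation counting.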

Mu-type opioid receptor [7] = target: T1, Mu-type opioid receptor; assay: as §1; assay type: functional, cell-based; how it was run: as §2
Mu-type opioid receptor [8] = target: Mu-type opioid receptor (Cavia porcellus, UniProt P97266); assay: Agonist activity at mu opioid receptor assessed as inhibition of electrically stimulated Hartley guinea pig ileum contraction; assay type: functional, tissue-based
Sequence of Mu-type opioid receptor (Cavia porcellus, UniProt P97266) (P97266 whole entry): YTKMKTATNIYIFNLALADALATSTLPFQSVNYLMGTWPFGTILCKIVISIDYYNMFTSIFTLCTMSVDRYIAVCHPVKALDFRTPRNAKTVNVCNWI
How it was run: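 Longitudinal muscle–myenteric plexus strips from male Hartley guinea pig ileum, 1 g tension, oxygenated Krebs at 37 °C; 0.1 Hz, 0.4 ms supramaximal stimulation. […] Integrity checked with 10 nM PL-017. Hill-equation fit, at least four tissues.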

[9] = target: T4, Delta-type opioid receptor (Homo sapiens, UniProt P41143); assay: Displacement of [3H]DPDPE from human delta opioid receptor expressed in HN9.10 cells; assay type: cell-based
T4 sequence (P41143 whole entry): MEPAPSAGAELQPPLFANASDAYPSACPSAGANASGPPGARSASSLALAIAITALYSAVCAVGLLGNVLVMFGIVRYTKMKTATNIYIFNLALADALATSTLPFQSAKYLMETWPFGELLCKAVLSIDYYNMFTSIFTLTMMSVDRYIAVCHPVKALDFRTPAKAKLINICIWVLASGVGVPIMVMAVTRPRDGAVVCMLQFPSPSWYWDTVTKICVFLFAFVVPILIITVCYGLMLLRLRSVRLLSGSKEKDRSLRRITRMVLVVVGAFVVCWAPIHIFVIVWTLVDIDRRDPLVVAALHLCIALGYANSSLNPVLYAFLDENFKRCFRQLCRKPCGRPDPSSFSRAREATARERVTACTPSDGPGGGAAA
How it was run: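 HN9.10 cell membranes (50 μg) expressing hDOR, 10 test concentrations with 1.0 nM [3H]DPDPE in 50 mM Tris pH 7.4 with peptidase inhibitors and BSA, 3 h at 25 °C, duplicates; filtration, scintillation counting. Nonspecific with 10 μM naloxone. Ki by Cheng–Prusoff.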

[10] = target: T4, Delta-type opioid receptor; assay: Activity against [35S]GTP-gamma-S binding to human delta opioid receptor expressed in HN9.10 cells; assay type: functional, cell-based; how it was run: as §2
[11] = target: T5, Cholecystokinin receptor type A (Homo sapiens) (UniProt P32238); settings: HEK293
T5 sequence (whole entry): T3 sequence (P32238 whole entry)

CCCC[C@@H](C(=O)N[C@@H](CC(=O)O)C(=O)N[C@@H](Cc1ccccc1)C(N)=O)N(C)C(=O)[C@H](Cc1c[nH]c2ccccc12)NC(=O)CNC(=O)[C@@H](Cc1ccccc1)NC(=O)[C@@H](N)Cc1ccc(O)cc1
IC50 [1]: 65 nM | IC50 (Mu-type opioid receptor [2]): 245 nM | Ki (Mu-type opioid receptor [2]): 100 nM | IC50 [3]: 15.1 nM | Ki [3]: 15 nM | IC50 [4]: 3630 nM | Ki [4]: 3600 nM | EC50 [5]: 16 nM | Emax [6]: 300% | EC50 (Mu-type opioid receptor [7]): 22 nM | IC50 (Mu-type opioid receptor [8]): 100 nM | IC50 [9]: 18.6 nM | Ki [9]: 1 nM | EC50 [10]: 2.5 nM | Emax [10]: 84%

CCCC[C@H](NC(=O)[C@@H](Cc1c[nH]c2ccccc12)NC(=O)CNC(=O)[C@@H](C)NC(=O)[C@@H](N)Cc1ccc(O)cc1)C(=O)N[C@@H](CC(=O)O)C(=O)N[C@@H](Cc1ccccc1)C(N)=O
IC50 [1]: 1300 nM | IC50 (Mu-type opioid receptor [2]): 1290 nM | Ki (Mu-type opioid receptor [2]): 590 nM | IC50 [3]: 2690 nM | Ki [3]: 2700 nM | IC50 [4]: 6460 nM | Ki [4]: 6500 nM | EC50 [5]: 330 nM | Emax [6]: 110% | EC50 (Mu-type opioid receptor [7]): 350 nM | IC50 (Mu-type opioid receptor [8]): 2300 nM | IC50 [9]: 2000 nM | Ki [9]: 860 nM | EC50 [10]: 130 nM | Emax [10]: 91%

CCCC[C@H](NC(=O)[C@H](Cc1c[nH]c2ccccc12)NC(=O)CNC(=O)[C@@H](C)NC(=O)[C@@H](N)Cc1ccc(O)cc1)C(=O)N[C@@H](CC(=O)O)C(=O)N[C@@H](Cc1ccccc1)C(N)=O
IC50 [1]: 45 nM | IC50 (Mu-type opioid receptor [2]): 18.2 nM | Ki (Mu-type opioid receptor [2]): 7.8 nM | IC50 [3]: 145 nM | Ki [3]: 150 nM | IC50 [4]: 5750 nM | Ki [4]: 5700 nM | EC50 [5]: 8 nM | Emax [6]: 86% | EC50 (Mu-type opioid receptor [7]): 12 nM | IC50 (Mu-type opioid receptor [8]): 160 nM | IC50 [9]: 0.525 nM | Ki [9]: 0.22 nM | EC50 [10]: 5.9 nM | Emax [10]: 74%

CCCC[C@@H](C(=O)N[C@@H](CC(=O)O)C(=O)N[C@@H](Cc1ccccc1)C(N)=O)N(C)C(=O)[C@H](Cc1c[nH]c2ccccc12)NC(=O)CNC(=O)[C@@H](C)NC(=O)[C@@H](N)Cc1ccc(O)cc1
IC50 [1]: 66 nM | IC50 (Mu-type opioid receptor [2]): 89.1 nM | Ki (Mu-type opioid receptor [2]): 39 nM | IC50 [3]: 1.62 nM | Ki [3]: 1.6 nM | IC50 [4]: 5130 nM | Ki [4]: 5100 nM | EC50 [5]: 4.6 nM | Emax [6]: 73% | EC50 (Mu-type opioid receptor [7]): 18 nM | IC50 (Mu-type opioid receptor [8]): 470 nM | IC50 [9]: 5.25 nM | Ki [9]: 2.2 nM | EC50 [10]: 120 nM | Emax [10]: 270%

CCCC[C@@H](C(=O)N[C@@H](CC(=O)O)C(=O)N[C@@H](Cc1ccccc1)C(N)=O)N(C)C(=O)[C@@H](Cc1c[nH]c2ccccc12)NC(=O)CNC(=O)[C@@H](Cc1ccccc1)NC(=O)[C@@H](N)Cc1ccc(O)cc1
IC50 [1]: 24 nM | Log EC50 [11]: inactive | IC50 (Mu-type opioid receptor [2]): 13.8 nM | Ki (Mu-type opioid receptor [2]): 5.9 nM | IC50 [3]: 1.1 nM | Ki [3]: 1.1 nM | IC50 [4]: 1100 nM | Ki [4]: 1100 nM | EC50 [5]: 2.8 nM | Emax [6]: 50% | IC50 (Mu-type opioid receptor [8]): 71 nM | IC50 [9]: 1 nM | Ki [9]: 0.42 nM | EC50 [10]: 29 nM | Emax [10]: 14%
